Test results as given in ChEMBL document CHEMBL1141102, “Structure-activity studies of peptides from the "hot-spot" region of human CD2 protein: development of peptides for immunomodulation” (2005).
Where a SMILES comes first, the peptide text is derived from it. Bridges are numbered along the chain shown (N, C = ends). [ ]: non-standard residue; d: D form. The star is where a group is joined. Pen = CC(C)(S)[C@H](N)C(=O)O; Acm = CC(=O)NC*

Key:
[1] = Percent inhibition of CD58 and CD2 interaction in caco-2 and Jurkat cell adhesion assay at 90 uM; format: functional; settings: Homo sapiens
Summary of the method: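 Confluent Caco-2 monolayers (passages 50–60, human CD58) preincubated with peptide in MEM-α at 37 °C for 30 min. Jurkat cells (CD2), loaded with 2 μM BCECF at 37 °C for 1 h, then added at 1×10^6 cells/well for 45 min at 37 °C. Nonadherent cells washed off with PBS; bound cells lysed in 2% Triton X-100/0.2 N NaOH. Background-corrected fluorescence read; percent inhibition; mean of three experiments.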

[2] = biological target: T1, Lymphocyte function-associated antigen 3 (Homo sapiens) (UniProt P19256); assay: Percent inhibition of E-rossette formation in sheep red blood cells at 200 uM on incubation with T-cells; range 5-15%; format: functional, cell-based; settings: Ovis aries
T1 sequence (whole entry): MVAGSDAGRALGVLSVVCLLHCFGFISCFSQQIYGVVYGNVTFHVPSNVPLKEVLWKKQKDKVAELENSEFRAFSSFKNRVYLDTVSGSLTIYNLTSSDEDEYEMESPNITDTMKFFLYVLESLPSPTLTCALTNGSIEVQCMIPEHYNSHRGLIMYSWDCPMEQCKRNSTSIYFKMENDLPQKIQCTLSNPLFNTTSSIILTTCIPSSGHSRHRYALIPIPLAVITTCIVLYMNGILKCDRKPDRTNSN
Summary of the method: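 Sheep RBCs treated with AET at 37 °C for 15 min, used as 0.5% suspension. Peptide serially diluted in PBS, incubated with the SRBCs at 37 °C for 30 min, then Jurkat cells (2×10^6 cells/mL) added for 15 min. Cells pelleted and held at 4 °C for 1 h. Rosettes counted by hemocytometer on at least 200 cells; percent inhibition; mean of three independent experiments.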

Row | inhibition [2] | Compound | inhibition at 90 µM [1]
1 | – | CC[C@H](C)[C@@H]1NC(=O)[C@@H](N)C(C)(C)SSC[C@@H](C(=O)O)NC(=O)[C@H](CC(C)C)NC(=O)[C@H](C(C)C)NC(=O)[C@H](CC(N)=O)NC(=O)[C@H](CCCCN)NC(=O)CNC(=O)[C@H](CCCCN)NC(=O)[C@H]([C@@H](C)O)NC(=O)[C@H](CC(=O)O)NC(=O)[C@H](Cc2ccc(O)cc2)NC1=O | 50%
2 | – | C[C@@H](O)[C@@H]1NC(=O)[C@@H](CC(=O)O)NC(=O)[C@H](Cc2ccc(O)cc2)NC(=O)[C@@H](CCCCN)NC(=O)CNC(=O)[C@@H](CCCCN)NC1=O | 20%
3 | – | NCCCC[C@@H]1NC(=O)[C@@H](CCC(=O)O)NC(=O)[C@H](CCCCN)NC(=O)[C@@H](CCCN=C(N)N)NC(=O)[C@H](Cc2ccccc2)NC(=O)[C@@H](CCC(=O)O)NC1=O | 25%
4 | – | CC(=O)NCSC[C@H](NC(=O)[C@H](Cc1ccccc1)NC(=O)[C@@H](NC(=O)[C@H](CCC(=O)O)NC(=O)[C@H](CCCCN)NC(=O)[C@H](CCC(=O)O)NC(=O)[C@H](CCCCN)NC(=O)[C@H](CCCN=C(N)N)NC(=O)[C@H](Cc1ccccc1)NC(=O)[C@H](CCC(N)=O)NC(=O)[C@H](C)NC(=O)[C@@H](N)C(C)(C)SCNC(C)=O)[C@@H](C)O)C(=O)O (H-[Pen](Acm)AQFRKEKETFC(Acm)-OH) | 25%
5 | – | C[C@@H]1NC(=O)[C@@H](N)C(C)(C)SSC[C@@H](C(=O)O)NC(=O)[C@H](Cc2ccccc2)NC(=O)[C@H]([C@@H](C)O)NC(=O)[C@H](CCC(=O)O)NC(=O)[C@H](CCCCN)NC(=O)[C@H](CCC(=O)O)NC(=O)[C@H](CCCCN)NC(=O)[C@H](CCCN=C(N)N)NC(=O)[C@H](Cc2ccccc2)NC(=O)[C@H](CCC(N)=O)NC1=O (H-[Pen]AQFRKEKETFC-OH; disulfide 1-12) | 50%
6 | 15% | H-SIYDTKGKNVLE-NH2 | 25%
